{"source": "ChEMBL document CHEMBL1949555", "about": "“Piperazine-2,3-dicarboxylic acid derivatives as dual antagonists of NMDA and GluK1-containing kainate receptors” (J Med Chem, 2012)", "key": {"[1]": {"biological_target": "Glutamate receptor ionotropic, kainate 1 (Homo sapiens, UniProt P39086)", "sequence (P39086 whole entry)": "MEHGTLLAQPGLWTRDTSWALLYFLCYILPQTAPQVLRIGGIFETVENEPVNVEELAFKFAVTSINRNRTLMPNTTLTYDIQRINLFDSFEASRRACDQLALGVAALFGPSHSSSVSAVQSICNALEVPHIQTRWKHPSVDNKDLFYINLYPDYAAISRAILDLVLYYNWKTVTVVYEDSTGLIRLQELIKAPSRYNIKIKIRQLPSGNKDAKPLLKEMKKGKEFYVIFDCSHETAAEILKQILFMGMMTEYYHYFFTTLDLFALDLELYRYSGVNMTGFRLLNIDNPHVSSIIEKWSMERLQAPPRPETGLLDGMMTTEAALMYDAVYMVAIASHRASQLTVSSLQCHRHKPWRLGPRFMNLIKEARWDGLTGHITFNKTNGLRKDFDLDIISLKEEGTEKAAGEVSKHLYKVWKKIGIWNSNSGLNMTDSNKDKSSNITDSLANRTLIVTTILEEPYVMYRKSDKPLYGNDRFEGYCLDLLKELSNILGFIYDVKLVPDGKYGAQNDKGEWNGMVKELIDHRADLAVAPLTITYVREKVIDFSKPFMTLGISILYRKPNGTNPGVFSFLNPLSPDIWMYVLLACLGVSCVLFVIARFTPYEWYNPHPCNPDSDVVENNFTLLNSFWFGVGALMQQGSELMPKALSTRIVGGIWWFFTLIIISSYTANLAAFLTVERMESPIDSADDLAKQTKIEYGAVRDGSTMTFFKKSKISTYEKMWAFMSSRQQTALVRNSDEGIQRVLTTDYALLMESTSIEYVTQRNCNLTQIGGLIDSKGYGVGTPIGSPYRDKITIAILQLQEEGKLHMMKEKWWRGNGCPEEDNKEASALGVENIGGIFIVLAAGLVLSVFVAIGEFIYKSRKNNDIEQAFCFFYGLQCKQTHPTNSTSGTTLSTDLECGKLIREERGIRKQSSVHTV", "experiment": "Antagonist activity at human recombinant GluK1 receptor expressed in human HEK293 cells assessed as inhibition of glutamate-stimulated calcium influx by fluorescence assay", "assay_type": "functional, cell-based", "procedure,_shortened": "(§1)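 HEK293 lines stably expressing homomeric human GluK1(Q) or GluK2(Q), passaged no more than 20 times. Ca2+ influx is read as fluorescence, with concanavalin A present. Test compound is added in a first run, then L-glutamate plus antagonist in a second run (final glutamate 30 μM for GluK1, 10 μM for GluK2). IC50 values are converted to KB. Means ± s.e.m.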"}, "[2]": {"biological_target": "Glutamate receptor ionotropic, kainate 2 (Homo sapiens, UniProt Q13002)", "sequence (Q13002 whole entry)": "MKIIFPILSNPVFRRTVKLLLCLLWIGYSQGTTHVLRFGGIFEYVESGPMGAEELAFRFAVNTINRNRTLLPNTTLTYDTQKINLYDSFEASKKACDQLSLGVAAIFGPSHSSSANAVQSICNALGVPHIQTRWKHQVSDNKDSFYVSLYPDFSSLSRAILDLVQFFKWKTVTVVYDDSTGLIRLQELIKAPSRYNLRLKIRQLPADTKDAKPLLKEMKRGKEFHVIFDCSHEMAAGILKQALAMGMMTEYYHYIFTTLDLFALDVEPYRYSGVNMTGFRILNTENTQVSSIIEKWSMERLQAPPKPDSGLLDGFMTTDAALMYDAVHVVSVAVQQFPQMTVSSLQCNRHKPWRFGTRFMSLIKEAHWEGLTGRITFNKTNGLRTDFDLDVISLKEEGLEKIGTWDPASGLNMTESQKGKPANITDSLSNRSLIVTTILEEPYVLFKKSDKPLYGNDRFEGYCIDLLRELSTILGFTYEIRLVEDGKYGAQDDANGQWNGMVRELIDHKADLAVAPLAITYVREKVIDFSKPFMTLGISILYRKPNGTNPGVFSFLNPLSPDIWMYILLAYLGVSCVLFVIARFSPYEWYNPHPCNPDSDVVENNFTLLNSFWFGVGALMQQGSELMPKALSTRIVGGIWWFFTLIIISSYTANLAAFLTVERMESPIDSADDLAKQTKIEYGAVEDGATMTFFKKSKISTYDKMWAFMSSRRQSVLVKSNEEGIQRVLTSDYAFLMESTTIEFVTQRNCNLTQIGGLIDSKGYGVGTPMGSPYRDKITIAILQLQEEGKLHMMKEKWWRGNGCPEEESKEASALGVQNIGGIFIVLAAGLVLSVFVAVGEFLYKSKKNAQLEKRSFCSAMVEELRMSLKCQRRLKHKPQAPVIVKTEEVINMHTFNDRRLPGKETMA", "experiment": "Antagonist activity at human recombinant GluK2 receptor expressed in human HEK293 cells assessed as inhibition of glutamate-stimulated calcium influx by fluorescence assay", "assay_type": "functional, cell-based", "procedure,_shortened": "as §1"}, "[3]": {"species": "Rattus norvegicus", "experiment": "Antagonist activity at AMPA receptor in CA3 region of rat hippocampus assessed as change in AMPA-mediated field excitatory postsynaptic potential at 100 uM", "assay_type": "functional, tissue-based", "procedure,_shortened": "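Field EPSPs recorded from transverse rat hippocampal slices (400 μm), CA3 mossy fiber synapses. Compound 100 μM perfused 30 min. fEPSPs averaged every 2 min; slope between 20 and 80% of maximum measured and expressed as % of control slope. Mean ± s.e.m., n=4.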"}, "[4]": {"tested_on": "Rattus norvegicus", "experiment": "Antinociceptive activity in Wistar rat at 30 mg/kg, ip", "assay_type": "functional, organism-based", "parameters": "dose 30 mg/kg", "procedure,_shortened": "(§2)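 Male Wistar rats (~250 g) with partial saphenous nerve ligation injury, tested on day 7 after injury and also before injury. Drug at 30 mg/kg or vehicle is given i.p. (n=5/group), with testing starting 15 min later. Mechanical threshold is taken from von Frey stimulus:response curves on both hindpaws (5 applications per hair). Thermal latency to radiant heat is the mean of 3 trials per hindpaw. Analysis by two-way ANOVA.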"}, "[5]": {"biological_target": "Glutamate receptor ionotropic, kainate 3 (Rattus norvegicus) (UniProt P42264)", "sequence (P42264 whole entry)": "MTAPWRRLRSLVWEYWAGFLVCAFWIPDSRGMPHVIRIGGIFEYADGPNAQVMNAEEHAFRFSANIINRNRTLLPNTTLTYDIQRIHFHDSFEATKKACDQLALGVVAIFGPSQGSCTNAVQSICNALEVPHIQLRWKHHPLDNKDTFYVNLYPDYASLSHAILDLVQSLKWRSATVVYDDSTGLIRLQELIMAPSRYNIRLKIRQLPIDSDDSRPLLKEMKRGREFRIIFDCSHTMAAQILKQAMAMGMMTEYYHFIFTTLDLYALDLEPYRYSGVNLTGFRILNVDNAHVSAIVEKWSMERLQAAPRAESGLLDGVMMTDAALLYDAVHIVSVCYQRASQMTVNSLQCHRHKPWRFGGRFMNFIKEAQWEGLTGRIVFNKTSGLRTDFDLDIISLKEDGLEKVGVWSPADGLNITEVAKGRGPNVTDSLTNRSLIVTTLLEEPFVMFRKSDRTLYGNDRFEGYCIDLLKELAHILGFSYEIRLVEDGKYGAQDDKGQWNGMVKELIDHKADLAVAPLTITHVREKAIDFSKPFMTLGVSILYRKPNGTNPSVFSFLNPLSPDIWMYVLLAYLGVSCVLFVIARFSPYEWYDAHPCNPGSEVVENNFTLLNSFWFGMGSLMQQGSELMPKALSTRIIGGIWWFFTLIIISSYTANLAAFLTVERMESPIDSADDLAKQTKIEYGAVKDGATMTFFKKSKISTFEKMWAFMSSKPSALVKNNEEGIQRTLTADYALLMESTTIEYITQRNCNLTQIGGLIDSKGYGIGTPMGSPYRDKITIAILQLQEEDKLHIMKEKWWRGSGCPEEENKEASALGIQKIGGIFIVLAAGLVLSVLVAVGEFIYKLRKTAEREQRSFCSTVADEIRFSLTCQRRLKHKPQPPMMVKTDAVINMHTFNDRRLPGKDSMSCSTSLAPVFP", "experiment": "Displacement of [3H]-Kainate from wild type rat GluK3 receptor transfected in human HEK293 cells at 100 uM by immunoblot analysis", "assay_type": "cell-based"}, "[6]": {"biological_target": "Ionotropic glutamate receptor NMDA 1/2D (Rattus norvegicus, UniProt P35439+Q62645)", "experiment": "Antagonist activity rat recombinant GluN1/GluN2D receptor expressed in Xenopus laevis oocytes assessed as inhibition of glutamate-induced response by two-electrode voltage-clamp electrophysiology assay", "assay_type": "functional, cell-based, Oocyte", "conditions": "read-out: Ki(app)"}, "[7]": {"tested_on": "HEK293", "experiment": "Displacement of [3H]-Kainate from […] rat GluK3 A660S mutant transfected in human HEK293 cells at 1 mM by immunoblot analysis", "assay_type": "cell-based"}, "[8]": {"biological_target": "Glutamate receptor ionotropic, kainate 3 (Rattus norvegicus) (UniProt P42264)", "experiment": "Displacement of [3H]-Kainate from wild type rat GluK3 receptor transfected in human HEK293 cells at 300 uM by immunoblot analysis", "assay_type": "cell-based"}, "[9]": {"biological_target": "Glutamate NMDA receptor; Grin1/Grin2b (Rattus norvegicus, UniProt P35439+Q00960)", "experiment": "Antagonist activity rat recombinant GluN1/GluN2B receptor expressed in Xenopus laevis oocytes assessed as inhibition of glutamate-induced response by two-electrode voltage-clamp electrophysiology assay", "assay_type": "functional, cell-based, Oocyte", "conditions": "read-out: Ki(app)", "procedure,_shortened": "(§3)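 Two-electrode voltage clamp of oocytes expressing rat GluN1a with the given GluN2 subunit, held at −60 mV in buffer of 116 mM NaCl, 2 mM KCl, 0.3 mM BaCl2, 5 mM HEPES, pH 7.4. Response is the steady plateau to bath-applied 10 μM L-glutamate plus 10 μM glycine. IC50 converted to apparent Ki via Ki = IC50/(1 + [agonist]/EC50). Means ± s.e.m.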"}, "[10]": {"biological_target": "Glutamate receptor ionotropic, kainate 3 (Homo sapiens, UniProt Q13003)", "sequence (Q13003 whole entry)": "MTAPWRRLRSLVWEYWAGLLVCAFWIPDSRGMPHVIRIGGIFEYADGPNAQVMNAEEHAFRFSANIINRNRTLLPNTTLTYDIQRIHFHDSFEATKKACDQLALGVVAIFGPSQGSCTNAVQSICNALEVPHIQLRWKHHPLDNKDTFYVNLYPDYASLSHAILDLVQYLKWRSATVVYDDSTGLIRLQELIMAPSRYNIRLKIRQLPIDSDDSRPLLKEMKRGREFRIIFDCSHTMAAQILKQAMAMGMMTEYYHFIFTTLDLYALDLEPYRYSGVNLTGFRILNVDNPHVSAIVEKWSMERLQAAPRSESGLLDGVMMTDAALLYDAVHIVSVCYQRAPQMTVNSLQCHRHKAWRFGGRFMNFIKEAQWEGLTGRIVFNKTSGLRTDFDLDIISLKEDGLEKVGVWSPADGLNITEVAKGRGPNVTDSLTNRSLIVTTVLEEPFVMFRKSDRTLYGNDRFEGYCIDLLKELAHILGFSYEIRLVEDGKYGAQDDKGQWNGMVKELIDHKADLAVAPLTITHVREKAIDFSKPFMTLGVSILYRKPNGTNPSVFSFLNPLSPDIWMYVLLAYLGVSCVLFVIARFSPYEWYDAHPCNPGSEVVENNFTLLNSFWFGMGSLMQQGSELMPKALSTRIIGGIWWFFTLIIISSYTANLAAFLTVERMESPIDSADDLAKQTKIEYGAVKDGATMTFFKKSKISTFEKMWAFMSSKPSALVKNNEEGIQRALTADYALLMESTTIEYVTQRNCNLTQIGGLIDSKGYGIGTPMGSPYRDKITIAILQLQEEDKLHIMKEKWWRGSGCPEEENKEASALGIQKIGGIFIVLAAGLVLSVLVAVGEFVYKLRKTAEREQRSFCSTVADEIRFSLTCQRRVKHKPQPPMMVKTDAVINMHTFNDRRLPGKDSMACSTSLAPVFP", "experiment": "Antagonist activity at human recombinant GluK3 receptor expressed in human HEK293 cells assessed as inhibition of glutamate-stimulated calcium influx by fluorescence assay", "assay_type": "functional, cell-based"}, "[11]": {"tested_on": "Rattus norvegicus", "experiment": "Antinociceptive activity in Wistar rat nerve injury model assessed as reversal of drop in mechanical withdrawal threshold at 30 mg/kg, ip administered before 1 hr on day 7 of injury relative to control", "assay_type": "functional, organism-based", "parameters": "dose 30 mg/kg", "procedure,_shortened": "as §2"}, "[12]": {"biological_target": "Glutamate receptor ionotropic, kainate 3 (Rattus norvegicus) (UniProt P42264)", "experiment": "Displacement of [3H]-Kainate from wild type rat GluK3 receptor transfected in human HEK293 cells at 1 mM by immunoblot analysis", "assay_type": "cell-based"}, "[13]": {"biological_target": "Glutamate NMDA receptor; Grin1/Grin2a (Rattus norvegicus, UniProt P35439+Q00959)", "sequence (Q00959 whole entry, other chains not shown)": "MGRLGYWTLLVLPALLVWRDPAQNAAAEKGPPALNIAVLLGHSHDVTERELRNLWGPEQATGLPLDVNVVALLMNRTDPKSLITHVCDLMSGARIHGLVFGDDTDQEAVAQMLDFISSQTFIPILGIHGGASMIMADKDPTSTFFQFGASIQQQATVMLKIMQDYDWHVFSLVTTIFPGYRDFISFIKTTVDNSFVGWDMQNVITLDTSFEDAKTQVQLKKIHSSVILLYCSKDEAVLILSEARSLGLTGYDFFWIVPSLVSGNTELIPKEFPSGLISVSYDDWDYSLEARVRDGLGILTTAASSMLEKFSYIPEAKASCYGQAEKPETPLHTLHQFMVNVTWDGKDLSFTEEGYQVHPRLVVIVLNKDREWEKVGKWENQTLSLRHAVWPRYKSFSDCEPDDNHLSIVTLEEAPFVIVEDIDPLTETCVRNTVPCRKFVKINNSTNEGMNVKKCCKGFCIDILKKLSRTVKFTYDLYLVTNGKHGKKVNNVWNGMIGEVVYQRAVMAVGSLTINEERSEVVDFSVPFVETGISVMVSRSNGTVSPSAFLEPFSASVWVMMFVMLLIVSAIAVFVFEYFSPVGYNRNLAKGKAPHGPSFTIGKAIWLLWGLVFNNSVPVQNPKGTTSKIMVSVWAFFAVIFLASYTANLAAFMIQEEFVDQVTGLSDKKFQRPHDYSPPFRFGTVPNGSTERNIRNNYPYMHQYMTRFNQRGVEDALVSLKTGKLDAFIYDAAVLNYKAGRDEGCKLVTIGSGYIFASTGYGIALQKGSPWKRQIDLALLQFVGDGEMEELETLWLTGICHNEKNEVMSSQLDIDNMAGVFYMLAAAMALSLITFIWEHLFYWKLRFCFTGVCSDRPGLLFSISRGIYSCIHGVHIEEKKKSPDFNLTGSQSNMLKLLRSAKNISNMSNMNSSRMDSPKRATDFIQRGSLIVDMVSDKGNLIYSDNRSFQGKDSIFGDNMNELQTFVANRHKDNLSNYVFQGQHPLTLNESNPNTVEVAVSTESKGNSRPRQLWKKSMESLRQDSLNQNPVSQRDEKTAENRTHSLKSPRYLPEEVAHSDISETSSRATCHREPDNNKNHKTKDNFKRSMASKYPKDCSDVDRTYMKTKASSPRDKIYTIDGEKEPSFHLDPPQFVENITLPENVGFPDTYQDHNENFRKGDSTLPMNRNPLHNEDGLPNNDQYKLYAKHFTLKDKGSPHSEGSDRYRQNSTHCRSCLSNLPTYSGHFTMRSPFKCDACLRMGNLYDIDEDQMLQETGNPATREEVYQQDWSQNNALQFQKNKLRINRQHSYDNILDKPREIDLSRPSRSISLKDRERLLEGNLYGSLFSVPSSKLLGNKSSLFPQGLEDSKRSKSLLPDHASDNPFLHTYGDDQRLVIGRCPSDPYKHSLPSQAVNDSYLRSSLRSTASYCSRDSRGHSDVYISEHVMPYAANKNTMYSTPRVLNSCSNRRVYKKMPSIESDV", "experiment": "Antagonist activity at rat recombinant GluN1/GluN2A receptor expressed in Xenopus laevis oocytes assessed as inhibition of glutamate-induced response by two-electrode voltage-clamp electrophysiology assay", "assay_type": "functional, cell-based, Oocyte", "conditions": "read-out: Ki(app)"}, "[14]": {"biological_target": "Glutamate NMDA receptor; Grin1/Grin2c (Rattus norvegicus, UniProt P35439+Q00961)", "experiment": "Antagonist activity rat recombinant GluN1/GluN2C receptor expressed in Xenopus laevis oocytes assessed as inhibition of glutamate-induced response by two-electrode voltage-clamp electrophysiology assay", "assay_type": "functional, cell-based, Oocyte", "conditions": "read-out: Ki(app)", "procedure,_shortened": "as §3"}, "[15]": {"tested_on": "HEK293", "experiment": "Displacement of [3H]-Kainate from […] rat GluK3 A660S mutant transfected in human HEK293 cells at 300 uM by immunoblot analysis", "assay_type": "cell-based"}, "[16]": {"tested_on": "HEK293", "experiment": "Displacement of [3H]-Kainate from rat GluK3 A660S mutant transfected in human HEK293 cells at 100 uM by immunoblot analysis", "assay_type": "cell-based"}, "[17]": {"species": "Rattus norvegicus", "experiment": "Selectivity ratio of IC50 for rat GluK3 receptor to IC50 for rat GluK1 receptor", "procedure,_shortened": "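IC50 ratio from whole-cell patch clamp on HEK293 cells stably expressing homomeric GluK1 or GluK3, voltage clamped at −70 mV, 20°C. Glutamate is applied fast through a theta tube. Antagonist is applied about 2 min or until the response is stable, at five concentrations per cell, giving a dose-response curve for each cell.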"}, "[18]": {"tested_on": "Rattus norvegicus", "experiment": "Antinociceptive activity in Wistar rat nerve injury model assessed as increased thermal withdrawal latency at 30 mg/kg, ip", "assay_type": "functional, organism-based", "parameters": "dose 30 mg/kg", "procedure,_shortened": "as §2"}}, "note": "Activity calls are given as the source filed them.", "data": [{"smiles": "O=C(O)[C@H]1NCCN(C(=O)c2ccc3cc(I)c4ccccc4c3c2)[C@H]1C(=O)O", "note": "(relative stereo)", "values": [{"measurement": "IC50", "setting": "[1]", "value": 0.65, "unit": "µM"}, {"measurement": "Kb", "setting": "[1]", "value": 4.8, "unit": "µM"}, {"measurement": "IC50", "setting": "[2]", "value": "> 100", "unit": "µM"}, {"measurement": "Kb", "setting": "[2]", "value": "> 100", "unit": "µM"}, {"measurement": "Activity", "setting": "[3]", "value": "inactive"}, {"measurement": "Activity", "setting": "[4]", "value": "Active"}, {"measurement": "inhibition", "setting": "[5]", "value": "Active"}, {"measurement": "Ki", "setting": "[6]", "value": 1, "unit": "µM"}, {"measurement": "inhibition", "setting": "[7]", "value": "Active"}, {"measurement": "inhibition", "setting": "[8]", "value": "Active"}, {"measurement": "Ki", "setting": "[9]", "value": 3.8, "unit": "µM"}, {"measurement": "IC50", "setting": "[10]", "value": 81.3, "unit": "µM"}, {"measurement": "Activity", "setting": "[11]", "value": "Active"}, {"measurement": "inhibition", "setting": "[12]", "value": "Active"}, {"measurement": "Ki", "setting": "[13]", "value": 7.4, "unit": "µM"}, {"measurement": "Ki", "setting": "[14]", "value": 1.9, "unit": "µM"}, {"measurement": "inhibition", "setting": "[15]", "value": "Active"}, {"measurement": "inhibition", "setting": "[16]", "value": "Active"}, {"measurement": "Ratio IC50", "setting": "[17]", "value": "> 100"}, {"measurement": "Activity", "setting": "[18]", "value": "Active"}]}]}
